Several values for one entry are separate records, joined by “and”; a condition that tells them apart may be missing. Equal values may be shown once.
Columns and labels:
FAAH [1] = conditions: Phase II crossover study, pain associated with osteoarthritis; cited from earlier work
FAAH [2] = conditions: URB597 2 mg/kg ip; cited from earlier work
FAAH [3] = conditions: rodents; cited from earlier work
FAAH [4] = conditions: previously reported; cited from earlier work
FAAH [5] = molecular target: T1, FAAH (Rattus norvegicus, UniProt P97612); experiment: Irreversible binding of [^11C]PF-04457845 to FAAH in the rat brain; format: in vivo
T1 sequence (P97612 1-579): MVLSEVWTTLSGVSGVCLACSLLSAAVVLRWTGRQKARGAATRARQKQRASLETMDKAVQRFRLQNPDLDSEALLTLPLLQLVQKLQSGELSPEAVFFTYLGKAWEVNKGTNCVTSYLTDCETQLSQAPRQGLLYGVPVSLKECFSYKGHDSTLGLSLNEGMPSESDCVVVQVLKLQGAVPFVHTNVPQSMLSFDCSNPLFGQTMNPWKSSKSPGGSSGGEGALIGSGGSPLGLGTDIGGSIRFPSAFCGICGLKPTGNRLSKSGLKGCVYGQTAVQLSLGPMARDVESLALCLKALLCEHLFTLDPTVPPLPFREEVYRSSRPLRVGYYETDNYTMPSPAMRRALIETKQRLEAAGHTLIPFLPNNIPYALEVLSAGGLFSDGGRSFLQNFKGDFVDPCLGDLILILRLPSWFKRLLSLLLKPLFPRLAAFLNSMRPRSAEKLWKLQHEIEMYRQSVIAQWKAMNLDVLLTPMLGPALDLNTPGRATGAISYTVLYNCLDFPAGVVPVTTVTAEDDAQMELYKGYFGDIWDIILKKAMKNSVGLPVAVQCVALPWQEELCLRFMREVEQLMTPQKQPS

FAAH [6] = molecular target: T1, FAAH; experiment: Pharmacological blocking of [^11C]PF-04457845 uptake in rat brain; format: in vivo; conditions: control vs URB597 (2 mg/kg ip) pretreated group; 40 min post injection
[7] = Ex vivo biodistribution of [^11C]PF-04457845 in conscious rat brain and plasma; conditions: for Ex vivo biodistribution, Cerebellum / Ex vivo biodistribution, Cortex / Ex vivo biodistribution, Hypothalamus / Ex vivo biodistribution, Plasma / Ex vivo biodistribution, Rest of Brain: n = 4
[8] = HPLC analysis of plasma metabolites; format: in vivo; conditions: rat
How it was run: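 Heparinized rat trunk blood is centrifuged, and the plasma is acidified with 20% (v/v) of 50% aqueous acetic acid. It is loaded onto an HLB capture column, eluted with 1% acetonitrile (2 mL/min, 4 min), then backflushed with 60% acetonitrile/water + 0.1 N ammonium formate (pH 4) onto C18. Detection is by coincidence-mode radio-flow. Eluent switches to 100% ethanol after the parent to detect lipophilic metabolites. Peaks are decay-corrected and integrated.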

FAAH [9] = conditions: rodents, cited from earlier work

For `O=C(Nc1cccnn1)N1CCC(=Cc2cccc(Oc3ccc(C(F)(F)F)cn3)c2)CC1` [PF-04457845], the analgesic effect (FAAH [1]) is given as “did not induce an analgesic effect” and the “endocannabinoid levels in blood” value (FAAH [1]) is given as “modulate endocannabinoid levels in blood”.

For `NC(=O)c1cccc(-c2cccc(OC(=O)NC3CCCCC3)c2)c1` [URB597, 3′-carbamoyl-[1,1′-biphenyl]-3-yl-cyclohexylcarbamate], the “FAAH enzyme inactivated in rodent brains” value (FAAH [2]) is given as > 90% and 90%.

In the case of `COc1ccc(NC(=O)Oc2ccc[11c](-c3ccccc3)c2)cc1` [[^11C]1,1′-biphenyl-3-yl-(4-methoxyphenyl)carbamate], the brain uptake (FAAH [3]) is listed as “low brain uptake” and the specific binding (FAAH [3]) is listed as “no detectable specific binding”.

In the case of `O=[11C](NC1CCCCC1)Oc1ccc(O)c(-c2ccccc2)c1` [[^11C]CURB, [^11C-carbonyl]-6-hydroxy-[1,1′-biphenyl]-3-yl-cyclohexylcarbamate], the “level of specific binding” value (FAAH [4]) is given as 80%.

For `O=C(Nc1cccnn1)N1CCC(=Cc2cccc(Oc3ccc(C(F)(F)F)cn3)c2)CC1` [[^11C]PF-04457845], the “SBR (specific to non-specific binding ratio) to FAAH from extraction studies” value (FAAH [5]; rat whole brain, ([95/5]-1)) was greater than 18, the “radioactivity irreversibly bound to brain tissue” value (FAAH [5]; rat, 2 min post injection) was 84% and the extractable brain radioactivity (FAAH [5]; rat, 40 min post injection) was 2%. The “radioactivity in whole brain that is FAAH-bound” value (FAAH [5]; rat, 40 min post injection) was greater than 95%, the “radioactivity irreversibly bound to brain tissue” value (FAAH [5]; rat, 40 min post injection) was 98% and the “radioactivity bound to brain parenchyma” value (FAAH [5]; rat, after ip pre-treatment with URB597 (2 mg/kg)) was 5%. For the same molecule, the “specific to non-specific binding ratio, cerebellum” value (FAAH [6]) was 3.4, the “specific to non-specific binding ratio, cortex” value (FAAH [6]) was 4.2 and the “specific to non-specific binding ratio, hypothalamus” value (FAAH [6]) was 2.5. The brain uptake ([7]; conscious rats, tail-vein injection, across regions and time points) was 1.2 to 4.4 SUV, the “Ex vivo biodistribution, Cerebellum” value ([7]; rat, 2 min post iv injection) was 1.87 ± 0.05 SUV and the “Ex vivo biodistribution, Cortex” value ([7]; rat, 2 min post iv injection) was 2.22 ± 0.06 SUV. For the same molecule, the “Ex vivo biodistribution, Hypothalamus” value ([7]; rat, 2 min post iv injection) was 1.29 ± 0.05 SUV, the “Ex vivo biodistribution, Plasma” value ([7]; rat, 2 min post iv injection) was 1.03 ± 0.19 SUV and the “Ex vivo biodistribution, Rest of Brain” value ([7]; rat, 2 min post iv injection) was 1.51 ± 0.08 SUV. The “Ex vivo biodistribution, Cerebellum” value ([7]; rat, 15 min post iv injection) was 3.17 ± 0.10 SUV, the “Ex vivo biodistribution, Cortex” value ([7]; rat, 15 min post iv injection) was 3.64 ± 0.24 SUV and the “Ex vivo biodistribution, Hypothalamus” value ([7]; rat, 15 min post iv injection) was 1.96 ± 0.10 SUV. For the same molecule, the “Ex vivo biodistribution, Plasma” value ([7]; rat, 15 min post iv injection) was 0.33 ± 0.04 SUV, the “Ex vivo biodistribution, Rest of Brain” value ([7]; rat, 15 min post iv injection) was 2.44 ± 0.07 SUV and the “Ex vivo biodistribution, Cerebellum” value ([7]; rat, 40 min post iv injection) was 3.56 ± 0.10 SUV. The “Ex vivo biodistribution, Cortex” value ([7]; rat, 40 min post iv injection) was 4.11 ± 0.30 SUV, the “Ex vivo biodistribution, Hypothalamus” value ([7]; rat, 40 min post iv injection) was 2.18 ± 0.20 SUV and the “Ex vivo biodistribution, Plasma” value ([7]; rat, 40 min post iv injection) was 0.12 ± 0.01 SUV. The “Ex vivo biodistribution, Rest of Brain” value ([7]; rat, 40 min post iv injection) was 2.77 ± 0.24 SUV, the “Ex vivo biodistribution, Cerebellum” value ([7]; rat, 60 min post iv injection) was 3.42 ± 0.34 SUV and the “Ex vivo biodistribution, Cortex” value ([7]; rat, 60 min post iv injection) was 3.92 ± 0.37 SUV. The “Ex vivo biodistribution, Hypothalamus” value ([7]; rat, 60 min post iv injection) was 2.10 ±0.31 SUV, the “Ex vivo biodistribution, Plasma” value ([7]; rat, 60 min post iv injection) was 0.09 ± 0.03 SUV and the “Ex vivo biodistribution, Rest of Brain” value ([7]; rat, 60 min post iv injection) was 2.59 ± 0.19 SUV. The “time at which brain uptake reaches a plateau” value ([7]; rat, post injection) was 40 min, the “parent radiotracer remaining in plasma” value ([8]; 15 min post injection) was 82% and the “parent radiotracer remaining in plasma” value ([8]; 40 min post injection) was 73%. The “parent radiotracer remaining in plasma” value ([8]; 60 min post injection) was 66% and the “lipophilic metabolite, share of total radioactivity present in plasma” value ([8]; later time-points) was 3 – 3.5%.

In the case of `O=C(Nc1cccnn1)N1CCC(=Cc2cccc(Oc3ccc(OCC[18F])cn3)c2)CC1` [[^18F]PF-9811, 4-(3-((5-(2-[^18F]fluoroethoxy)pyridine-2-yl)oxy)benzylidene)-N-(pyridazin-3-yl)piperidine-1-carboxamide], the “brain uptake in the cortex” value (FAAH [9]; 90 min) is listed as 0.8 SUV and the “specific to non-specific binding ratios” value (FAAH [9]) is listed as 2.3 – 2.6.
